Assays:
[1] = Selectivity for Trypanosoma cruzi dihydrofolate reductase compared to human dihydrofolate reductase
[2] = In vitro activity against the amastigote stage of the parasite cultured in mouse fibroblasts (L-6 cells); type: functional, cell-based
In short: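 L-6 mouse fibroblasts seeded, infected next day with trypomastigote T. cruzi expressing beta-galactosidase; after two days medium replaced with serial drug dilutions; four-day incubation; chlorophenol red beta-D-galactopyranoside substrate added, absorbance read at 540 nm 2-6 h later to quantify parasite growth; IC50 determined.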

[3] = biological target: T1, Dihydrofolate reductase (Homo sapiens, UniProt P00374); experiment: Inhibitory activity against dihydrofolate reductase in humans
T1 sequence (P00374 whole entry): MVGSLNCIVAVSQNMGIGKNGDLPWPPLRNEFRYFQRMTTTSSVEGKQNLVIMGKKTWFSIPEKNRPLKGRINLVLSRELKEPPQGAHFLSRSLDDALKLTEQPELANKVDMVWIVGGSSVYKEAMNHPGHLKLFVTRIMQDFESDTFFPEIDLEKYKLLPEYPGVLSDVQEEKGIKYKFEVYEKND

Selectivity [1]	Ki [3] [µM]	Compound	IC50 [2] [µM]
8.9	0.00163	Nc1nc(N)c2nc(CN(CCCCCC(=O)O)c3ccc(C(=O)NC(CCC(=O)O)C(=O)O)cc3)cnc2n1 (stereo not given)	11.5
11.1	0.00145	Nc1nc(N)c2nc(CN(CCCCC(=O)O)c3ccc(C(=O)NC(CCC(=O)O)C(=O)O)cc3)cnc2n1 (stereo not given)	> 167
		CN(Cc1cnc2nc(N)nc(N)c2n1)c1ccc(C(=O)N[C@@H](CCC(=O)O)C(=O)O)cc1 [METHOTREXATE]	9.2
8.71	0.485	CCOC(=O)CCCCCN(Cc1cnc2nc(N)nc(N)c2n1)c1ccc(C(=O)NC(CCC(=O)OCC)C(=O)OCC)cc1 (stereo not given)	53.5
		Nc1nc(N)c2nc(CN(CCCC(=O)O)c3ccc(C(=O)NC(CCC(=O)O)C(=O)O)cc3)cnc2n1 (stereo not given)	> 171
9.9	0.453	CCOC(=O)CCCCN(Cc1cnc2nc(N)nc(N)c2n1)c1ccc(C(=O)NC(CCC(=O)OCC)C(=O)OCC)cc1 (stereo not given)	38.8
		CCOC(=O)CCCN(Cc1cnc2nc(N)nc(N)c2n1)c1ccc(C(=O)NC(CCC(=O)OCC)C(=O)OCC)cc1 (stereo not given)	61

Source: ChEMBL document CHEMBL1131724, “The structure-based design and synthesis of selective inhibitors of Trypanosoma cruzi dihydrofolate reductase” (Bioorg Med Chem Lett, 1999)
